Key:
[1] = target: T1, Bromodomain-containing protein 1 (Homo sapiens) (UniProt O95696); experiment: Inhibition of His6FLAG-tagged BRD1 expressed in Escherichia coli assessed as change in melting temperature at 100 uM by thermal shift assay
T1 sequence (whole entry): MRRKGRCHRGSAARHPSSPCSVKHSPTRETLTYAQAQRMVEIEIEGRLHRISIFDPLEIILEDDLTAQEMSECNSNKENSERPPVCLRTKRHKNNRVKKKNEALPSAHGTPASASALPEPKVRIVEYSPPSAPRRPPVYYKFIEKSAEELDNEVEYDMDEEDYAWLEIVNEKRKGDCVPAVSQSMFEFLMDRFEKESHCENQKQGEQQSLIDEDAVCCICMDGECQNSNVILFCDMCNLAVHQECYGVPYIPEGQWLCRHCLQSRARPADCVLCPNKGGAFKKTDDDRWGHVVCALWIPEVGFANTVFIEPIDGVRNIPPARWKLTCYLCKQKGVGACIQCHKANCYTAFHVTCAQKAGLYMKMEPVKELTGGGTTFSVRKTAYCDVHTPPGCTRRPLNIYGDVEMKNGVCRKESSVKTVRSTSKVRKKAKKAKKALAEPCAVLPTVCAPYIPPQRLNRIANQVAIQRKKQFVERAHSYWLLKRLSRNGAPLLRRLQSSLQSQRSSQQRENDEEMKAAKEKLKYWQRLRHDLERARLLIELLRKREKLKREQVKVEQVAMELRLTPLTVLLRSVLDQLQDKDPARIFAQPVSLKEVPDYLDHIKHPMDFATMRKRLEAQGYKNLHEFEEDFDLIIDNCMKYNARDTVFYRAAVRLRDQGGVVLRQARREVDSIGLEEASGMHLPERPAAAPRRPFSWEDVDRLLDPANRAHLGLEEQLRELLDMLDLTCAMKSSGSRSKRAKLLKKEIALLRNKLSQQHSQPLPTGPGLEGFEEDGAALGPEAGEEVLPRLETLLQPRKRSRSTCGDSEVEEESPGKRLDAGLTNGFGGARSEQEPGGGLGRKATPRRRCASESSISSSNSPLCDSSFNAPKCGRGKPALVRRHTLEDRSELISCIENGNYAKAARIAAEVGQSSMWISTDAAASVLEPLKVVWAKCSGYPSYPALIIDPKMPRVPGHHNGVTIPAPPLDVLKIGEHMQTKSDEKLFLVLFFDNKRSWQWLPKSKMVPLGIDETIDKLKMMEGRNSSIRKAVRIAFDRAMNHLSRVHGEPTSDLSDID
How it was run: (§1)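 Thermal melt: protein heated with or without 100 μM compound, at least duplicate; Sypro orange at 1:1000 in PBS with 10% glycerol; ramp 1 °C/min, fluorescence read every 0.5 °C; ΔTm reported.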

[2] = target: Bromodomain adjacent to zinc finger domain protein 2B (Homo sapiens) (UniProt Q9UIF8); experiment: Inhibition of His6FLAG-tagged BAZ2B expressed in Escherichia coli assessed as change in melting temperature at 100 uM by thermal shift assay; how it was run: as §1
[3] = target: T2, Bromodomain-containing protein 2 (Homo sapiens, UniProt P25440); experiment: Binding affinity to His6-tagged BRD2 expressed in Escherichia coli by surface plasmon resonance assay
How it was run: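 SPR with tandem bromodomain (BRD2-BD12 or BRD4-BD12) amine-coupled to CM5 chip after EDC/NHS activation; protein 0.1−2 mg/mL in NaAc pH 4.5−5.5, >5 kRU immobilized, ethanolamine-blocked. Running buffer 50 mM HEPES pH 7.5, 150 mM NaCl.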

[4] = target: Bromodomain-containing protein 4 (Homo sapiens, UniProt O60885); experiment: Inhibition of His6FLAG-tagged BRD4-BD1 expressed in Escherichia coli assessed as change in melting temperature at 100 uM by thermal shift assay; how it was run: as §1
[5] = target: PH-interacting protein (Homo sapiens) (UniProt Q8WWQ0); experiment: Inhibition of His6FLAG-tagged PHIP-BD2 expressed in Escherichia coli assessed as change in melting temperature at 100 uM by thermal shift assay; how it was run: as §1
[6] = target: T3, E3 ubiquitin-protein ligase TRIM33 (Homo sapiens) (UniProt Q9UPN9); experiment: Inhibition of His6FLAG-tagged TRIM33 isoform B expressed in Escherichia coli assessed as change in melting temperature at 100 uM by thermal shift assay; how it was run: as §1
T3 sequence (whole entry): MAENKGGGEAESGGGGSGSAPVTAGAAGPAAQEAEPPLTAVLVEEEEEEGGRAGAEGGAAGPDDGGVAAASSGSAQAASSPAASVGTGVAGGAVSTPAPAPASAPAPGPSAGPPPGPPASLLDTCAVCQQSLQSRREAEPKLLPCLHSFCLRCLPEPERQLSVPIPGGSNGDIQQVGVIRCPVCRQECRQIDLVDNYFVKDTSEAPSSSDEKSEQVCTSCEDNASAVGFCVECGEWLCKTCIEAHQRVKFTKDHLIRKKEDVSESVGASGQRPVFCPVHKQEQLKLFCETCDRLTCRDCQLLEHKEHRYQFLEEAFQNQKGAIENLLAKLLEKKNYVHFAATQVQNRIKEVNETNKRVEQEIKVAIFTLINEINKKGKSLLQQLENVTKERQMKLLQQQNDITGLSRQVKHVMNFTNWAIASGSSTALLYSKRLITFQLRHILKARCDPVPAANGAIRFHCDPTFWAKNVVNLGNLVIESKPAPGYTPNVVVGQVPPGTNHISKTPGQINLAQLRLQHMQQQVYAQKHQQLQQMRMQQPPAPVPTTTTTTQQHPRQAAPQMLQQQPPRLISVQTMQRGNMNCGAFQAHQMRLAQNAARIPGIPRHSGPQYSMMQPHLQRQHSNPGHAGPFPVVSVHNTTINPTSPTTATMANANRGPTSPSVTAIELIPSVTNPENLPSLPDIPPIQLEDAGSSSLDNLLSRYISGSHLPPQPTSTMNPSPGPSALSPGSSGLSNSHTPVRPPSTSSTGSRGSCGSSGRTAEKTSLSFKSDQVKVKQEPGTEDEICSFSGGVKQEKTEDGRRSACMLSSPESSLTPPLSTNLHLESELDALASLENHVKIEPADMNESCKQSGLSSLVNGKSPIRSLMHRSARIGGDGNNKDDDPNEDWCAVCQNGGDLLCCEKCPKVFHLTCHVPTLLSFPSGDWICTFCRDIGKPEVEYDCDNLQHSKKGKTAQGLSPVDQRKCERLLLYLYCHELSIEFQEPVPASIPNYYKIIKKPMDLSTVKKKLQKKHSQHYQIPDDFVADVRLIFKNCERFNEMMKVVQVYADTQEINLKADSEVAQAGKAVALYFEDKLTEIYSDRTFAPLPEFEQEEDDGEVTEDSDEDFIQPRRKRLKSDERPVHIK

[7] = target: T2, Bromodomain-containing protein 2; experiment: Inhibition of His6FLAG-tagged BRD2-BD1 expressed in Escherichia coli assessed as change in melting temperature at 100 uM by thermal shift assay; how it was run: as §1
Target sequence in this assay (P25440 whole entry, looked up): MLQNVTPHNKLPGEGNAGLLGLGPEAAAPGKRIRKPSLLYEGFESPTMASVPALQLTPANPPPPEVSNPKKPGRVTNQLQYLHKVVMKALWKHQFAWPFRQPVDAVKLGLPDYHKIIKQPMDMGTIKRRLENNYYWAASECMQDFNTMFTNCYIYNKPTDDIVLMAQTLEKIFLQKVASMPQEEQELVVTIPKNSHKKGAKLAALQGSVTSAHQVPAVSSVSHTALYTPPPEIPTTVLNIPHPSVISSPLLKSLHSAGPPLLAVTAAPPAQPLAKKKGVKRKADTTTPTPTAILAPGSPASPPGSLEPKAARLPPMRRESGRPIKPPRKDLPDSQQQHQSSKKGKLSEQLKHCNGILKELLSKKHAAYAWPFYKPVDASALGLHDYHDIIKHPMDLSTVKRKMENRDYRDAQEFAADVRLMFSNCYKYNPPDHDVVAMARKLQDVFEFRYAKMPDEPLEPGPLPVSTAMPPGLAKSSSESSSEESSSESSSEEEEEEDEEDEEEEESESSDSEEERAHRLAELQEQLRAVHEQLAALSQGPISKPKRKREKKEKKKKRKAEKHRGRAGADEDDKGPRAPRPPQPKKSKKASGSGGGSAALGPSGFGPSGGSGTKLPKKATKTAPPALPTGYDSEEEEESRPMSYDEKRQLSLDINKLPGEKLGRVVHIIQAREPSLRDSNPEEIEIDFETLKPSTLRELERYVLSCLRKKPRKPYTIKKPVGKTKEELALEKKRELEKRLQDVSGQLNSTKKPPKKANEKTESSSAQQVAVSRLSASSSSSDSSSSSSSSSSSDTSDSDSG

[8] = test system: Blood; experiment: Antiinflammatory activity in human whole blood assessed as inhibition of LPS-induced TNFalpha production after 18 to 24 hrs by ELISA; format: functional, tissue-based

Bromodomain adjacent to zinc finger domain protein 2B (Homo sapiens), sequence (Q9UIF8 whole entry, the tested form may be a part): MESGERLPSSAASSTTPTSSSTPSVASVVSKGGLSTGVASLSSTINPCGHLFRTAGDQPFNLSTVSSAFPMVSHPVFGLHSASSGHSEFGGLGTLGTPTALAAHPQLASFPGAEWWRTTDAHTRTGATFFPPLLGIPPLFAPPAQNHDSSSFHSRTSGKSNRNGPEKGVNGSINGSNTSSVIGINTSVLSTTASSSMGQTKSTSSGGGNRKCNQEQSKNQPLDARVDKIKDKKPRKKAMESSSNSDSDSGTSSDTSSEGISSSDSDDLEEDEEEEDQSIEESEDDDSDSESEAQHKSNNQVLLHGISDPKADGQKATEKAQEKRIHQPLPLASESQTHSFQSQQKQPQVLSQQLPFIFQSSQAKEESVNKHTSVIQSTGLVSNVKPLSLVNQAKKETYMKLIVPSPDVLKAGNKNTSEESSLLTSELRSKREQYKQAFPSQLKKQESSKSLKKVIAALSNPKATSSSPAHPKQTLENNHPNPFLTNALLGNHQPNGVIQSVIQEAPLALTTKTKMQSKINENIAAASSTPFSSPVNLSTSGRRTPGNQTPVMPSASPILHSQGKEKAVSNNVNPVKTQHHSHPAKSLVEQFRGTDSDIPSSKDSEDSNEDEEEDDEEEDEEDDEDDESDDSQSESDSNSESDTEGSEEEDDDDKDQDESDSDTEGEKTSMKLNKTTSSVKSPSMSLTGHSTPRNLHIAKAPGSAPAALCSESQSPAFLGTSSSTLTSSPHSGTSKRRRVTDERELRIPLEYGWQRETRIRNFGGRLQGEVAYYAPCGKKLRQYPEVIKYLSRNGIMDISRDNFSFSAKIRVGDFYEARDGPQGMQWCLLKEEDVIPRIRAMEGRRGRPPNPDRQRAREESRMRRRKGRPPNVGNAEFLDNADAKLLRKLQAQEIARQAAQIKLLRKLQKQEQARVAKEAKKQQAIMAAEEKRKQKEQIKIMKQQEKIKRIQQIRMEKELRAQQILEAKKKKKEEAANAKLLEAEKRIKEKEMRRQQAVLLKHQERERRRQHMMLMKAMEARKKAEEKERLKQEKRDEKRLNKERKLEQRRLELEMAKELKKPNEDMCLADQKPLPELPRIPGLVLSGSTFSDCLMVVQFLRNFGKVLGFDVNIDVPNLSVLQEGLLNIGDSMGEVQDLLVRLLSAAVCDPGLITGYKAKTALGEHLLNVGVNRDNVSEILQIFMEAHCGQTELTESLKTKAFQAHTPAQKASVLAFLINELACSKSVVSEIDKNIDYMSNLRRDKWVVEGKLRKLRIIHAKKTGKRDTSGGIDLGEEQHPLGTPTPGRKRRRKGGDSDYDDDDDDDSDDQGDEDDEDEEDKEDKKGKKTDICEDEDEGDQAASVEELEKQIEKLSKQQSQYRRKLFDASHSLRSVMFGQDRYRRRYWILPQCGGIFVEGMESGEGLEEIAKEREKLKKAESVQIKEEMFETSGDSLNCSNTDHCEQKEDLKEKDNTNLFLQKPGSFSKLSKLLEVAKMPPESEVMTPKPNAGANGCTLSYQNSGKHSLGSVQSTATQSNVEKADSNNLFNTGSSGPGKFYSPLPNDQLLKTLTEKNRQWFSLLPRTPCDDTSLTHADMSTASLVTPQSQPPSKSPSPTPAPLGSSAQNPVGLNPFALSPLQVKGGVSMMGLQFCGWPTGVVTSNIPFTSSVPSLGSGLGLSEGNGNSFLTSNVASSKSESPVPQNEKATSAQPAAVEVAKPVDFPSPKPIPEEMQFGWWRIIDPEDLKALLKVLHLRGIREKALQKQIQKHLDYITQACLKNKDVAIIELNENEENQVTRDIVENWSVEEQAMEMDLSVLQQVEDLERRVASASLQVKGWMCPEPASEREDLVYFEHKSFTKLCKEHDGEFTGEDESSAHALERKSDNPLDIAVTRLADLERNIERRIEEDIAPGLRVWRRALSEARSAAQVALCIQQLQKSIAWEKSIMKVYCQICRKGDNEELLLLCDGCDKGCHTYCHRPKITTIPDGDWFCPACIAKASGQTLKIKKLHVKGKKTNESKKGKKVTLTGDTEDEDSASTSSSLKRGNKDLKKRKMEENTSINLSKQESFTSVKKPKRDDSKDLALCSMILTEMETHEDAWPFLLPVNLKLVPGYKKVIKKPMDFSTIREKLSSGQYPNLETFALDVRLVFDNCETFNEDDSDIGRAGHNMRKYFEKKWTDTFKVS

ΔTm [1] [°C]	ΔTm [2] [°C]	Kd [3] [µM]	RUmax [3] [%]	ΔTm [4] [°C]	ΔTm [5] [°C]	ΔTm [6] [°C]	ΔTm [7] [°C]	IC50 [8] [µM]	Compound
< 1	< 1	3.14	34	2	< 1	< 1	1		Cc1noc(C)c1-c1ccc(OCCCN2CCOCC2)c(S(=O)(=O)NC2CCCC2)c1
< 1	< 1			2	< 1	< 1	1	5	Cc1ccc(-c2c(C)noc2C)cc1S(=O)(=O)NC1CCCC1
